In ChEMBL document CHEMBL1152191, “Identification and optimization of N3,N6-diaryl-1H-pyrazolo[3,4-d]pyrimidine-3,6-diamines as a novel class of ACK1 inhibitors” (Bioorg Med Chem Lett, 2008):

Assays:
Activated CDC42 kinase 1 [1] = target: T1, Activated CDC42 kinase 1 (Homo sapiens, UniProt Q07912); assay: Inhibition of histidine-tagged ACK1 (amino acids 117 to 489) expressed in SF9 cells
Activated CDC42 kinase 1 [2] = target: T1, Activated CDC42 kinase 1; assay: Inhibition of flag-tagged ACK1 autophosphorylation expressed in human 293 cells; assay type: cell-based, HEK293
Summary of the method: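 293 cells stably expressing Flag-ACK1 are detached with PBS/EDTA, washed, and pre-incubated in suspension with DMSO or compound. They are then re-plated for 2 h in medium with 10% FCS, with directly lysed cells as control. Autophosphorylation is read by anti-pTyr western blot after Flag IP, and IC50 determined.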

[3] = target: Tyrosine-protein kinase Lck (Homo sapiens, UniProt P06239); assay: Inhibition of LCK
[4] = target: Tyrosine-protein kinase BTK (Homo sapiens, UniProt Q06187); assay: Inhibition of BTK
[5] = target: Vascular endothelial growth factor receptor 2 (Homo sapiens, UniProt P35968); assay: Inhibition of KDR
Angiopoietin-1 receptor = Angiopoietin-1 receptor (Homo sapiens, UniProt Q02763); assay: Inhibition of Tie2
[6] = target: T2, Tyrosine-protein kinase JAK3 (Homo sapiens, UniProt P52333); assay: Inhibition of Jak3
T2 sequence (P52333 whole entry): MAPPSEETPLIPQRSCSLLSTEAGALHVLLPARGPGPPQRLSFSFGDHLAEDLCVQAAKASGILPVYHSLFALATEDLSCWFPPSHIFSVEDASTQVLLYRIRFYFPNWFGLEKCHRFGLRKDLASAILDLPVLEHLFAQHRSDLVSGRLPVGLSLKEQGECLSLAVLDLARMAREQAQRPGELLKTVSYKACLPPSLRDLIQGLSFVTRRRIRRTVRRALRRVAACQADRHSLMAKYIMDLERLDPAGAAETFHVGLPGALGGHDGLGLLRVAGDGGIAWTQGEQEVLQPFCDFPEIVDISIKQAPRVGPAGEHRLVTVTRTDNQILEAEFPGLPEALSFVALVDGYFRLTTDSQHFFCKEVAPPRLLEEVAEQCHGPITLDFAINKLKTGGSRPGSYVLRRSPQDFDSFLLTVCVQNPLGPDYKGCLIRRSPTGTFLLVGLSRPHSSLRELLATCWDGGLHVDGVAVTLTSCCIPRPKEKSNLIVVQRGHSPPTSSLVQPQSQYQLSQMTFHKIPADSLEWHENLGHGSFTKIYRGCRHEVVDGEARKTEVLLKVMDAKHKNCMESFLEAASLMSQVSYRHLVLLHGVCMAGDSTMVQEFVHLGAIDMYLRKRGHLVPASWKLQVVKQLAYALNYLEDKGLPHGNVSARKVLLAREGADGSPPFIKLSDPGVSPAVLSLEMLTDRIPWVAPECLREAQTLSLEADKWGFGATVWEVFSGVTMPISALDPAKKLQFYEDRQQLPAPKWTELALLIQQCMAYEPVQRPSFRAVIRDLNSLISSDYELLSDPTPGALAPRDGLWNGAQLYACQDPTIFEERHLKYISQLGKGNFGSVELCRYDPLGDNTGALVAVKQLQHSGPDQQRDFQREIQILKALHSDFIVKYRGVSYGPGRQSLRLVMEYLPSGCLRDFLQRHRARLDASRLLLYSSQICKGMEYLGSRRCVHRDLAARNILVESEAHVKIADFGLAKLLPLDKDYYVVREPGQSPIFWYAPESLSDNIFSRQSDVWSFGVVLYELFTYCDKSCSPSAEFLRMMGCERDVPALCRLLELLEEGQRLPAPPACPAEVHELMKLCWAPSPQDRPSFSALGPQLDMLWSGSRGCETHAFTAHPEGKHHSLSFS

[7] = Clearance in Sprague-Dawley rat at 0.5 mg/kg, iv; assay type: ADME, organism-based; parameters: dose 0.5 mg/kg, route intravenous; conditions: in vivo
Summary of the method: (§1)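 Male Sprague–Dawley rats received 0.5 mg/kg as an iv dose, with n = 3 animals per study. CL, Vss, MRT and AUC were derived from the plasma concentration profile.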

[8] = Volume of distribution at steady state in Sprague-Dawley rat at 0.5 mg/kg, iv; assay type: ADME, organism-based; parameters: dose 0.5 mg/kg, route intravenous; conditions: in vivo, read-out: Vdss; summary of the method: as §1
[9] = Mean residence time in Sprague-Dawley rat at 0.5 mg/kg, iv; assay type: ADME, organism-based; parameters: dose 0.5 mg/kg, route intravenous; conditions: in vivo; summary of the method: as §1
[10] = AUC in Sprague-Dawley rat at 0.5 mg/kg, iv; assay type: ADME, organism-based; parameters: dose 0.5 mg/kg, route intravenous; conditions: plasma; summary of the method: as §1
[11] = Oral bioavailability in Sprague-Dawley rat at 4 mg/kg; assay type: ADME, organism-based; conditions: in vivo
[12] = Clearance in Sprague-Dawley rat at 0.4 mg/kg, iv; assay type: ADME, organism-based; parameters: dose 0.4 mg/kg, route intravenous; conditions: in vivo
Summary of the method: (§2)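 Male Sprague–Dawley rats were dosed intravenously; clearance and AUC were taken from the plasma profile.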

[13] = AUC in Sprague-Dawley rat at 0.4 mg/kg, iv; assay type: ADME, organism-based; parameters: dose 0.4 mg/kg, route intravenous; conditions: plasma; summary of the method: as §2

Sequence of Tyrosine-protein kinase BTK (Q06187 whole entry): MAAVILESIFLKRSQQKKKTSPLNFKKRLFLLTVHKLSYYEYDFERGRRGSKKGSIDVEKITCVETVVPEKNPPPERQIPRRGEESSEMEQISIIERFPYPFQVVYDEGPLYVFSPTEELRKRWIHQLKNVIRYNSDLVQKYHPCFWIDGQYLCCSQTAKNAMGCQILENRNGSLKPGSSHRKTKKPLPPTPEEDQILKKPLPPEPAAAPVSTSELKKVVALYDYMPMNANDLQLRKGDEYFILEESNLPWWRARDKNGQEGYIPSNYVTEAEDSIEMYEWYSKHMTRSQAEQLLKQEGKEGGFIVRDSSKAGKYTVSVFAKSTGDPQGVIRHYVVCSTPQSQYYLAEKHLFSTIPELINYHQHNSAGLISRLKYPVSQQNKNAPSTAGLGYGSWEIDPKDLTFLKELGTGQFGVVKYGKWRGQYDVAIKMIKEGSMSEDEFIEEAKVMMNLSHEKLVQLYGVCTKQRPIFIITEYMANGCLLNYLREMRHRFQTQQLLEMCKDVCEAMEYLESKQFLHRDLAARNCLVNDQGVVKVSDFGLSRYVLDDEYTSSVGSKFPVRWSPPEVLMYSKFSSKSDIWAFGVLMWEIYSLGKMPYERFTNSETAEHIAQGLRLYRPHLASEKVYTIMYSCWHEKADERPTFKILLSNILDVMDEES
Sequence of Vascular endothelial growth factor receptor 2 (P35968 whole entry): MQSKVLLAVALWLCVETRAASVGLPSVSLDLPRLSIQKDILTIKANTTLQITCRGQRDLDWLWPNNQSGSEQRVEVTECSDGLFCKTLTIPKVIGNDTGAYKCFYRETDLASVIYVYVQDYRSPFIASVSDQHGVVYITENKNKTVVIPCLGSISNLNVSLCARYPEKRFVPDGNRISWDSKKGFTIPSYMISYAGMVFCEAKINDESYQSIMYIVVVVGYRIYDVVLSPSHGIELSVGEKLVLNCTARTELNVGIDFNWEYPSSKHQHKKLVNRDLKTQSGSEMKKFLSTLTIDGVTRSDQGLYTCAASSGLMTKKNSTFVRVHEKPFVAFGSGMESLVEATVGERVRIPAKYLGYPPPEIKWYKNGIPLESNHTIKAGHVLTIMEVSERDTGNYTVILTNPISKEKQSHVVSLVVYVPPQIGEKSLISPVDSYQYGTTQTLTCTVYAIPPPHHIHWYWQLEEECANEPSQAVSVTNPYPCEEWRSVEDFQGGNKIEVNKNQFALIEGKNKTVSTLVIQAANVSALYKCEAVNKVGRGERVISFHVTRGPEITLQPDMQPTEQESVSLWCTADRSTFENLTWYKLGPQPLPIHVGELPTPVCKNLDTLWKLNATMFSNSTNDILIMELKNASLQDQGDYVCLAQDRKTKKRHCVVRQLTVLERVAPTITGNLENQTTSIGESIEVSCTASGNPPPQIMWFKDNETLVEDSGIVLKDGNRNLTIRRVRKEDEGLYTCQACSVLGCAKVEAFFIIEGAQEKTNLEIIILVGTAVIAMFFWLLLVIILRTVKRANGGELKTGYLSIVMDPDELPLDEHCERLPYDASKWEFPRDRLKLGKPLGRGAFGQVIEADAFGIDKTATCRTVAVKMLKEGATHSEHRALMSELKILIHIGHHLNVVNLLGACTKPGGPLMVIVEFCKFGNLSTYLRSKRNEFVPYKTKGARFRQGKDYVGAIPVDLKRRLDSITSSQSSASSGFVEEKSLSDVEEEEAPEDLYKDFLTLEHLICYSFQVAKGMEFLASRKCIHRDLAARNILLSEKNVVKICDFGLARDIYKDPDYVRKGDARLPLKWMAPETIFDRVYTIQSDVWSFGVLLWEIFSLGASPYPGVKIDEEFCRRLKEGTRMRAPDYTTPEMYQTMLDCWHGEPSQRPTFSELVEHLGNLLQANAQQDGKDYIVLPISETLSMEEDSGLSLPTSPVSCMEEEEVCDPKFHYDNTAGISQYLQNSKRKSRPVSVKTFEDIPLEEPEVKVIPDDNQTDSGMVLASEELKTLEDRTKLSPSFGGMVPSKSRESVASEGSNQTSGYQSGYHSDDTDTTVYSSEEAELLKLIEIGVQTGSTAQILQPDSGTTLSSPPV
Sequence of Tyrosine-protein kinase Lck (P06239 whole entry): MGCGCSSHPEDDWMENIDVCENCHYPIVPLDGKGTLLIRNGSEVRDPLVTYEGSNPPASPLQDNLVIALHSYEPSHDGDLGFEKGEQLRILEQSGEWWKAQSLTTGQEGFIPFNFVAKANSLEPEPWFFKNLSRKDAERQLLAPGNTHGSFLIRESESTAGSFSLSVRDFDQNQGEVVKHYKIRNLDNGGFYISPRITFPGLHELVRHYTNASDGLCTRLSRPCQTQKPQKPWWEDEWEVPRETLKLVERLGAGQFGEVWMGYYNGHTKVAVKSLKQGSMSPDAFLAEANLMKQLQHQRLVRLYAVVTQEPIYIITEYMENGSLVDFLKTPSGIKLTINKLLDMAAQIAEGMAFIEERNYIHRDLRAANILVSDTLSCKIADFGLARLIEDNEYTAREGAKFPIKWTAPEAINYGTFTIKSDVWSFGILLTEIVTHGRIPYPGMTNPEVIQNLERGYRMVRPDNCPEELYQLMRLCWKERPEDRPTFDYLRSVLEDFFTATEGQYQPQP
Sequence of Angiopoietin-1 receptor (Q02763 whole entry): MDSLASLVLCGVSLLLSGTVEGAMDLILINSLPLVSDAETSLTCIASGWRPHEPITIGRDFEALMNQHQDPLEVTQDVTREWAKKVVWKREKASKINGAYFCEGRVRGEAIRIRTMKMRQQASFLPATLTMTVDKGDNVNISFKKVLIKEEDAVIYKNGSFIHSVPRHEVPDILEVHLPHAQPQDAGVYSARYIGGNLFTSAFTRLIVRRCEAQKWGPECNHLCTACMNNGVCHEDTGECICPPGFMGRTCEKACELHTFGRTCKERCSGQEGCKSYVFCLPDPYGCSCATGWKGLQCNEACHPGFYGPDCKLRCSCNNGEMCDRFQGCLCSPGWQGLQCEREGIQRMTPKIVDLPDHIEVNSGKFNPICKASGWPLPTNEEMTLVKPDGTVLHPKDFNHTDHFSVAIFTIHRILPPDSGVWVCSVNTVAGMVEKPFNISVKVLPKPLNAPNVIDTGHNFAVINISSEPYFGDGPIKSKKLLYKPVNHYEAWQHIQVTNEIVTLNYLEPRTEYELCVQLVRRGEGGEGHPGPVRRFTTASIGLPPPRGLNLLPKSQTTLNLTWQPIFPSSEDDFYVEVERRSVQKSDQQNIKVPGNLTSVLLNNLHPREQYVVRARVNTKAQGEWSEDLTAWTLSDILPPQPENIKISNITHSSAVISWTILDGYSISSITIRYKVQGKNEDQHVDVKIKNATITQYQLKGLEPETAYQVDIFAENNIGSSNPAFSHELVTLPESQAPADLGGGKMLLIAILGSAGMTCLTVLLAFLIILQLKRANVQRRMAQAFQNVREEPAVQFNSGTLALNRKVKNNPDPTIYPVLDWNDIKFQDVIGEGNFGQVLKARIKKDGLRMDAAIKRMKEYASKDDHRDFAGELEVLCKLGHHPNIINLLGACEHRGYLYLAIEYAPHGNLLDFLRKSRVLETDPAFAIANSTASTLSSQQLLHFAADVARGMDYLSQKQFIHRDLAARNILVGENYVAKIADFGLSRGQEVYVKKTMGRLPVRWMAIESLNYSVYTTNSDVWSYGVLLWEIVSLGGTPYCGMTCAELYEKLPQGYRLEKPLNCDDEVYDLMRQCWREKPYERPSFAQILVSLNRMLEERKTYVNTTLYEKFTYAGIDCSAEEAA
T1 sequence (Q07912 whole entry, the tested form may be a part): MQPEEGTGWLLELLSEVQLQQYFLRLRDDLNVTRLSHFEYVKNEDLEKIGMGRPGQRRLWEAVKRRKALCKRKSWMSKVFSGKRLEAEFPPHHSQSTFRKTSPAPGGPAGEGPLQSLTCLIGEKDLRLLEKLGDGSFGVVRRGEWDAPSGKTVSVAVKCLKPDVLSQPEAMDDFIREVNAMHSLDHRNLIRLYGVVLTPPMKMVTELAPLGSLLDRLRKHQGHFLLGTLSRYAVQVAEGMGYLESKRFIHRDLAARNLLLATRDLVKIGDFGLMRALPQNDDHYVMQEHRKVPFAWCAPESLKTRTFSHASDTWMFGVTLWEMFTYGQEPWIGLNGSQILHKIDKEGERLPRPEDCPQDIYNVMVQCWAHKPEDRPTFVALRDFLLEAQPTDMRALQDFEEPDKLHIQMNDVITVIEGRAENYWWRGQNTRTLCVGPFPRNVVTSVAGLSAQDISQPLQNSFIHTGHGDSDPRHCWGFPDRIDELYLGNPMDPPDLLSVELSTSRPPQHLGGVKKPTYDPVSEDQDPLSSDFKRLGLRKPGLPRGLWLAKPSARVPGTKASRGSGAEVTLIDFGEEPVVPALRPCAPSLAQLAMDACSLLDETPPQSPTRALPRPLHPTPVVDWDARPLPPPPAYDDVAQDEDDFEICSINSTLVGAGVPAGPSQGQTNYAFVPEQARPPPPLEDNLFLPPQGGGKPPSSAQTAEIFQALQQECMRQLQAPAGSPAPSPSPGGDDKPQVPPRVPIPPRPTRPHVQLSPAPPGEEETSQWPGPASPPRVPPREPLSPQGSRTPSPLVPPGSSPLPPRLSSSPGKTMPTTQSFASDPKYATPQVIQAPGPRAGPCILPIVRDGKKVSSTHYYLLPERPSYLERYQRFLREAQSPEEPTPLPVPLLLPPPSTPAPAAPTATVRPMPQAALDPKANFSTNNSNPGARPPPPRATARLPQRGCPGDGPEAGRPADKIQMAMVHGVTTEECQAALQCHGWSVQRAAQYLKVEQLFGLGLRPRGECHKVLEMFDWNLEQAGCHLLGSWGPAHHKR

SMILES	Ki (Activated CDC42 kinase 1 [1])	IC50 (Activated CDC42 kinase 1 [2])	further results
O=C(Cn1nc(Nc2c(Cl)cccc2Cl)c2cnc(Nc3ccccc3)nc21)N1CCOCC1	70 nM	140 nM	
COC(C)(C)CCn1nc(Nc2c(C)cc(C)cc2C)c2cnc(Nc3ccc(N4CCN(C)CC4)cc3)nc21	12 nM	50 nM	
COC(C)(C)CCn1nc(Nc2c(C)cccc2C)c2cnc(Nc3ccc(N4CCN(C)CC4)cc3)nc21	2 nM	20 nM	
COC(C)(C)CCn1nc(Nc2c(C)cccc2C)c2cnc(Nc3ccc(OCCN4CCCC4)c(F)c3)nc21	3 nM	20 nM	Ki [3]: 11 nM; Ki [4]: 125 nM; Ki [5]: > 12500 nM; Ki (Angiopoietin-1 receptor): > 2500 nM; Ki [6]: > 12500 nM
COC(C)(C)CCn1nc(Nc2c(C)cccc2C)c2cnc(Nc3ccc(OCCN4CCCC4)cc3)nc21	3 nM	20 nM	Ki [3]: 0.04 nM; Ki [4]: 0.25 nM; Ki [5]: 1590 nM; Ki (Angiopoietin-1 receptor): 1160 nM; Ki [6]: 170 nM
COC(C)(C)CCn1nc(Nc2c(C)cccc2C)c2cnc(Nc3ccc(OCCCN4CCCCC4)c(F)c3)nc21	3 nM	60 nM	clearance [7]: 58.3 mL/min/kg; Vd [8]: 7.5 L/kg; MRT [9]: 2 h; AUC [10]: 148 ng·h/mL
COC(C)(C)CCn1nc(Nc2c(C)cccc2C)c2cnc(Nc3ccc(N4CCNCC4)cc3)nc21			clearance [7]: 95 mL/min/kg; Vd [8]: 20.3 L/kg; MRT [9]: 3.5 h; AUC [10]: 104 ng·h/mL
COC(C)(C)CCn1nc(Nc2c(C)cc(F)cc2C)c2cnc(Nc3ccc(N4CCN(C)CC4)cc3)nc21	10 nM	20 nM	
COC(C)(C)CCn1nc(Nc2c(Cl)cccc2Cl)c2cnc(Nc3ccccc3)nc21	7 nM	40 nM	
Cc1cccc(C)c1Nc1nn(CC[C@@H](O)CO)c2nc(Nc3ccccc3)ncc12	30 nM	60 nM	
OC[C@H]1CCCN1CCn1nc(Nc2c(Cl)cccc2Cl)c2cnc(Nc3ccccc3)nc21	30 nM	50 nM	
CN(C)CCCn1nc(Nc2c(Cl)cccc2Cl)c2cnc(Nc3ccccc3)nc21	5 nM	20 nM	
CN1CCN(CCn2nc(Nc3c(Cl)cccc3Cl)c3cnc(Nc4ccccc4)nc32)CC1	10 nM	30 nM	
COC(C)(C)CCn1nc(Nc2ccccc2)c2cnc(Nc3ccccc3)nc21	> 4000 nM		
COC(C)(C)CCn1nc(Nc2c(C)cc(C)cc2C)c2cnc(Nc3ccccc3)nc21	> 2500 nM		
CCOc1ccccc1Oc1nc(Nc2ccc(N3CCNCC3)cc2)ncc1C(=O)Nc1c(C)cccc1C	20 nM	100 nM	clearance [12]: 63.3 mL/min/kg; AUC [13]: 76 ng·h/mL; Ki [3]: 13 nM; Ki [4]: 78 nM; Ki [5]: > 25000 nM; Ki (Angiopoietin-1 receptor): > 8300 nM; Ki [6]: 74 nM
CN(C)CCn1nc(Nc2c(Cl)cccc2Cl)c2cnc(Nc3ccccc3)nc21	5 nM	140 nM	
Cc1cccc(C)c1Nc1nn(CC[C@@H](O)CN(C)C)c2nc(Nc3ccccc3)ncc12	80 nM	190 nM	
Cc1cccc(C)c1Nc1nn(CCN2CCOCC2)c2nc(Nc3ccccc3)ncc12	50 nM	70 nM	
CN(C)[C@@H]1CCN(CCn2nc(Nc3c(Cl)cccc3Cl)c3cnc(Nc4ccccc4)nc32)C1	10 nM	20 nM	

Further molecules by falling Ki (Activated CDC42 kinase 1 [1]), results first:

Ki (Activated CDC42 kinase 1 [1])	IC50 (Activated CDC42 kinase 1 [2])	SMILES	further results
400 nM	2100 nM	COC(C)(C)CCn1nc(Nc2ccccc2)c2cnc(Nc3ccc(N4CCN(C)CC4)cc3)nc21	
100 nM	300 nM	Cc1cccc(C)c1Nc1nn(CCCN2CCCC2)c2nc(Nc3ccccc3)ncc12	
50 nM	30 nM	ON1CCN(CCn2nc(Nc3c(Cl)cccc3Cl)c3cnc(Nc4ccccc4)nc32)CC1	
40 nM	140 nM	CCN(CC)CCCn1nc(Nc2c(C)cccc2C)c2cnc(Nc3ccccc3)nc21	
30 nM	90 nM	CN(C)C(=O)Cn1nc(Nc2c(Cl)cccc2Cl)c2cnc(Nc3ccccc3)nc21	
30 nM	40 nM	Cc1cccc(C)c1Nc1nn(CCCN(C)C)c2nc(Nc3ccccc3)ncc12	
26 nM	5500 nM	COC(C)(C)CCn1nc(Nc2c(C)cc(F)cc2C)c2cnc(Nc3ccccc3)nc21	
12 nM	10 nM	COC(C)(C)CCn1nc(Nc2c(Cl)cccc2Cl)c2cnc(Nc3ccc(N4CCNCC4)cc3)nc21	clearance [7]: 70 mL/min/kg; Vd [8]: 15.4 L/kg; MRT [9]: 3.6 h; AUC [10]: 117 ng·h/mL
10 nM	20 nM	OC[C@H](O)CCn1nc(Nc2c(Cl)cccc2Cl)c2cnc(Nc3ccccc3)nc21	bioavailability [11]: 30%
3 nM	20 nM	COC(C)(C)CCn1nc(Nc2c(C)cccc2C)c2cnc(Nc3ccccc3)nc21	
2 nM	30 nM	COC(C)(C)CCn1nc(Nc2c(Cl)cccc2Cl)c2cnc(Nc3ccc(OCCN4CCCC4)c(F)c3)nc21	clearance [7]: 48.3 mL/min/kg; Vd [8]: 7.7 L/kg; MRT [9]: 2.7 h; AUC [10]: 174 ng·h/mL
